{"source": "paper PMC9302689", "about": "(British Journal of Clinical Pharmacology, 2022)", "key": {"healthy male subjects [1]": {"tested_on": "healthy male subjects", "assay": "Treatment emergent adverse events", "format": "in vivo, human", "details": "for Incidence of TEAE: Somnolence / Incidence of TEAE: Vomiting / Incidence of TEAE: Dizziness / Incidence of TEAE: Dizziness postural / Incidence of TEAE: Fatigue / Incidence of TEAE: Headache / Incidence of TEAE: Nausea / Incidence of TEAE: Oropharyngeal pain / Incidence of TEAE: Presyncope / Incidence of TEAE: Pruritus: n = 8"}, "[2]": {"molecular_target": "sigma non‐opioid intracellular receptor 1 (Homo sapiens, UniProt Q99720)", "sequence (Q99720 whole entry, species assumed)": "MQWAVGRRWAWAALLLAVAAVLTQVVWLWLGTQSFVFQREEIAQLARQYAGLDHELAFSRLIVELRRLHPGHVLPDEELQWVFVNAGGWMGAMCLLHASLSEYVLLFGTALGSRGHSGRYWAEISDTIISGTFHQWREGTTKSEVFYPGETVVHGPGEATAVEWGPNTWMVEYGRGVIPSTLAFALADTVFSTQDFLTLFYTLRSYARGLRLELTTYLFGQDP", "assay": "In vitro binding affinity, sigma non-opioid intracellular receptor 1"}, "healthy male subjects [3]": {"tested_on": "healthy male subjects", "assay": "NeuroCart saccadic eye movement", "format": "in vivo, human", "details": "12-hour post-dose period", "method_in_brief": "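Fasted healthy men were tested twice pre-dose and at 0.5–10 h post-dose with the head fixed 58 cm from the screen. Subjects followed a dot jumping about 15 degrees to either side. Fifteen saccades were recorded at random 3–6 s intervals. Peak velocity (deg/s) was averaged over artefact-free saccades. Change from baseline over 12 h was analysed by MMRM against pooled placebo.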"}, "healthy male subjects [4]": {"tested_on": "healthy male subjects", "assay": "NeuroCart smooth pursuit", "format": "in vivo, human", "details": "12-hour post-dose period", "method_in_brief": "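This used the same head-fixed screen set-up as the saccade test. Subjects tracked a dot moving continuously at 0.3–1.1 Hz in 0.1 Hz steps, twice pre-dose and at 0.5–10 h after a single dose or placebo. Change from baseline over 12 h was analysed by MMRM against pooled placebo, with baseline as covariate.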"}, "neuronal abnormalities": {"tested_on": "neuronal abnormalities", "assay": "Preclinical test for neuronal abnormalities", "format": "in vivo", "details": "up to a HED of 3360 mg"}}, "data": [{"smiles": "CN1CCC23CCCCC2C1Cc1ccc(C(N)=O)cc13", "note": "(stereo not drawn) [ALKS 7119, (9α, 13α)‐17‐methylmorphinan‐3‐carboxamide]", "values": [{"measurement": "Incidence of TEAE: Somnolence", "setting": "healthy male subjects [1]; 100 mg single oral dose", "value": 2}, {"measurement": "Incidence of TEAE: Vomiting", "setting": "healthy male subjects [1]; 100 mg single oral dose", "value": 1}, {"measurement": "Incidence of TEAE: Dizziness", "setting": "healthy male subjects [1]; 125 mg single oral dose", "value": 1}, {"measurement": "Incidence of TEAE: Dizziness postural", "setting": "healthy male subjects [1]; 125 mg single oral dose", "value": 0}, {"measurement": "Incidence of TEAE: Fatigue", "setting": "healthy male subjects [1]; 125 mg single oral dose", "value": 0}, {"measurement": "Incidence of TEAE: Headache", "setting": "healthy male subjects [1]; 125 mg single oral dose", "value": 2}, {"measurement": "Incidence of TEAE: Nausea", "setting": "healthy male subjects [1]; 125 mg single oral dose", "value": 2}, {"measurement": "Incidence of TEAE: Oropharyngeal pain", "setting": "healthy male subjects [1]; 125 mg single oral dose", "value": 0}, {"measurement": "Incidence of TEAE: Presyncope", "setting": "healthy male subjects [1]; 125 mg single oral dose", "value": 0}, {"measurement": "Incidence of TEAE: Pruritus", "setting": "healthy male subjects [1]; 125 mg single oral dose", "value": 1}, {"measurement": "Incidence of TEAE: Somnolence", "setting": "healthy male subjects [1]; 125 mg single oral dose", "value": 0}, {"measurement": "Incidence of TEAE: Vomiting", "setting": "healthy male subjects [1]; 125 mg single oral dose", "value": 0}, {"measurement": "Incidence of TEAE: Dizziness", "setting": "healthy male subjects [1]; 150 mg single oral dose", "value": 1}, {"measurement": "Incidence of TEAE: Dizziness postural", "setting": "healthy male subjects [1]; 150 mg single oral dose", "value": 0}, {"measurement": "Incidence of TEAE: Fatigue", "setting": "healthy male subjects [1]; 150 mg single oral dose", "value": 1}, {"measurement": "Incidence of TEAE: Headache", "setting": "healthy male subjects [1]; 150 mg single oral dose", "value": 2}, {"measurement": "Incidence of TEAE: Nausea", "setting": "healthy male subjects [1]; 150 mg single oral dose", "value": 5}, {"measurement": "Incidence of TEAE: Oropharyngeal pain", "setting": "healthy male subjects [1]; 150 mg single oral dose", "value": 0}, {"measurement": "Incidence of TEAE: Presyncope", "setting": "healthy male subjects [1]; 150 mg single oral dose", "value": 3}, {"measurement": "Incidence of TEAE: Pruritus", "setting": "healthy male subjects [1]; 150 mg single oral dose", "value": 0}, {"measurement": "Incidence of TEAE: Somnolence", "setting": "healthy male subjects [1]; 150 mg single oral dose", "value": 1}, {"measurement": "Incidence of TEAE: Vomiting", "setting": "healthy male subjects [1]; 150 mg single oral dose", "value": 1}, {"measurement": "Incidence of TEAE: Dizziness", "setting": "healthy male subjects [1]; 175 mg single oral dose", "value": 0}, {"measurement": "Incidence of TEAE: Dizziness postural", "setting": "healthy male subjects [1]; 175 mg single oral dose", "value": 0}, {"measurement": "Incidence of TEAE: Fatigue", "setting": "healthy male subjects [1]; 175 mg single oral dose", "value": 0}, {"measurement": "Incidence of TEAE: Headache", "setting": "healthy male subjects [1]; 175 mg single oral dose", "value": 0}, {"measurement": "Incidence of TEAE: Nausea", "setting": "healthy male subjects [1]; 175 mg single oral dose", "value": 5}, {"measurement": "Incidence of TEAE: Oropharyngeal pain", "setting": "healthy male subjects [1]; 175 mg single oral dose", "value": 0}, {"measurement": "Incidence of TEAE: Presyncope", "setting": "healthy male subjects [1]; 175 mg single oral dose", "value": 4}, {"measurement": "Incidence of TEAE: Pruritus", "setting": "healthy male subjects [1]; 175 mg single oral dose", "value": 0}, {"measurement": "Incidence of TEAE: Somnolence", "setting": "healthy male subjects [1]; 175 mg single oral dose", "value": 1}, {"measurement": "Incidence of TEAE: Vomiting", "setting": "healthy male subjects [1]; 175 mg single oral dose", "value": 0}, {"measurement": "Incidence of TEAE: Dizziness", "setting": "healthy male subjects [1]; 200 mg single oral dose", "value": 2}, {"measurement": "Incidence of TEAE: Dizziness postural", "setting": "healthy male subjects [1]; 200 mg single oral dose", "value": 0}, {"measurement": "Incidence of TEAE: Fatigue", "setting": "healthy male subjects [1]; 200 mg single oral dose", "value": 1}, {"measurement": "Incidence of TEAE: Headache", "setting": "healthy male subjects [1]; 200 mg single oral dose", "value": 3}, {"measurement": "Incidence of TEAE: Nausea", "setting": "healthy male subjects [1]; 200 mg single oral dose", "value": 3}, {"measurement": "Incidence of TEAE: Oropharyngeal pain", "setting": "healthy male subjects [1]; 200 mg single oral dose", "value": 0}, {"measurement": "Incidence of TEAE: Presyncope", "setting": "healthy male subjects [1]; 200 mg single oral dose", "value": 1}, {"measurement": "Incidence of TEAE: Pruritus", "setting": "healthy male subjects [1]; 200 mg single oral dose", "value": 2}, {"measurement": "Incidence of TEAE: Somnolence", "setting": "healthy male subjects [1]; 200 mg single oral dose", "value": 1}, {"measurement": "Incidence of TEAE: Vomiting", "setting": "healthy male subjects [1]; 200 mg single oral dose", "value": 0}, {"measurement": "Subjects reporting TEAEs", "setting": "healthy male subjects [1]; all ALKS 7119 doses, 51 of 80 subjects (placebo 40%)", "value": 64, "unit": "%"}, {"measurement": "Affinity for sigma non-opioid intracellular receptor 1 lower than for SERT", "setting": "[2]", "value": 900, "unit": "fold"}, {"measurement": "Saccadic peak velocity, LSM CFB", "setting": "healthy male subjects [3]; 3 mg single oral dose", "value": "−16.15", "unit": "deg/s"}, {"measurement": "Saccadic peak velocity, LSM CFB", "setting": "healthy male subjects [3]; 10 mg single oral dose", "value": 1.46, "unit": "deg/s"}, {"measurement": "Saccadic peak velocity, LSM CFB", "setting": "healthy male subjects [3]; 25 mg single oral dose", "value": 6.12, "unit": "deg/s"}, {"measurement": "Saccadic peak velocity, LSM CFB", "setting": "healthy male subjects [3]; 50 mg single oral dose", "value": 2.91, "unit": "deg/s"}, {"measurement": "Saccadic peak velocity, LSM CFB", "setting": "healthy male subjects [3]; 75 mg single oral dose", "value": "−5.63", "unit": "deg/s"}, {"measurement": "Saccadic peak velocity, LSM CFB", "setting": "healthy male subjects [3]; 100 mg single oral dose", "value": 13.25, "unit": "deg/s"}, {"measurement": "Saccadic peak velocity, LSM CFB", "setting": "healthy male subjects [3]; 125 mg single oral dose", "value": 5.98, "unit": "deg/s"}, {"measurement": "Saccadic peak velocity, LSM CFB", "setting": "healthy male subjects [3]; 150 mg single oral dose", "value": 18.15, "unit": "deg/s"}, {"measurement": "Saccadic peak velocity, LSM CFB", "setting": "healthy male subjects [3]; 175 mg single oral dose", "value": 5.26, "unit": "deg/s"}, {"measurement": "Saccadic peak velocity, LSM CFB", "setting": "healthy male subjects [3]; 200 mg single oral dose", "value": "−0.64", "unit": "deg/s"}, {"measurement": "Smooth pursuit, LSM CFB", "setting": "healthy male subjects [4]; 3 mg single oral dose", "value": "−0.26", "unit": "%"}, {"measurement": "Smooth pursuit, LSM CFB", "setting": "healthy male subjects [4]; 10 mg single oral dose", "value": 0.06, "unit": "%"}, {"measurement": "Smooth pursuit, LSM CFB", "setting": "healthy male subjects [4]; 25 mg single oral dose", "value": "−1.44", "unit": "%"}, {"measurement": "Smooth pursuit, LSM CFB", "setting": "healthy male subjects [4]; 50 mg single oral dose", "value": "−0.03", "unit": "%"}, {"measurement": "Smooth pursuit, LSM CFB", "setting": "healthy male subjects [4]; 75 mg single oral dose", "value": "−3.44", "unit": "%"}, {"measurement": "Smooth pursuit, LSM CFB", "setting": "healthy male subjects [4]; 100 mg single oral dose", "value": "−0.49", "unit": "%"}, {"measurement": "Smooth pursuit, LSM CFB", "setting": "healthy male subjects [4]; 125 mg single oral dose", "value": "−3.82", "unit": "%"}, {"measurement": "Smooth pursuit, LSM CFB", "setting": "healthy male subjects [4]; 150 mg single oral dose", "value": "−1.14", "unit": "%"}, {"measurement": "Smooth pursuit, LSM CFB", "setting": "healthy male subjects [4]; 175 mg single oral dose", "value": "−1.07", "unit": "%"}, {"measurement": "Smooth pursuit, LSM CFB", "setting": "healthy male subjects [4]; 200 mg single oral dose", "value": 1.24, "unit": "%"}, {"measurement": "Potential to induce neuronal abnormalities", "setting": "neuronal abnormalities", "value": "no potential to induce neuronal abnormalities"}]}]}
